Screens deposited in PubChem BioAssay by Broad Institute.
HIV Env fusion – inhibitors of HIV-1 Env-driven cell-cell fusion, primary screen, HeLa-JRFL effector, CEM21 target cells, luciferase; 360,000 compounds, 1.1% hits; AID 651610, 2012; inhibition, % at 12.3 µM;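 active = mean replicate inhibition score of at least 50 and every replicate individually at or above 50; inconclusive = only one of the two criteria met; inactive = mean below 50 and not all replicates reaching 50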;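 note: 0% = plate neutral controls and 100% = maraviroc near 300 nM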
miR122 inh – miR-122 Renilla sensor signal increase in Huh7, primary screen, miR-122 inhibitor project, cell-based, single point, plate reader. Huh7 miR-122 Renilla luciferase sensor, 48 h; neutral wells = 0, positive control = 100. activation (reporter increase), % at 12.5 µM. 340,000 compounds, 0.3% hits;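 active = mean replicate activation score at least 90 and every replicate individually at or above 90; inconclusive = only one of the two criteria met; inactive = neither criterion met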;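 note: higher luciferase means less miR-122 activity so hits act as miR-122 inhibitors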
Cneo AK release – Cryptococcus neoformans cell lysis inducers, primary screen, AK release luminescence, single concentration | lysis activity, % at 15 µM | AID 651654, 2012 | C. neoformans lysis, adenylate kinase release luminescence, 4 h; normalised: neutral wells 0, clomiphene wells 100 | 360,000 compounds, 0.2% hits;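 active = mean lysis activity across replicates of at least 80%, whatever share of replicates individually reach that level; inactive = mean lysis activity below 80%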
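Test system: log-phase Cryptococcus neoformans yeast cells; Quantity: yeast cell density of 5 × 10^6 cells/mL; Buffer or medium: YPD; Doses: single compound concentration per well; Timing: 4 h at 37 °C static, read 1 h later; Measured by: AK luminescence; Read-out basis: lysis from increased AK signal; Control set: Clomiphene as positive control.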
Rtt109 Vps75 – inhibitors of C. albicans Rtt109/Vps75 HAT, primary screen, biochemical, ThioGlo CoA-SH fluorescence, plate reader; Histone acetyltransferase RTT109 (Candida albicans (strain SC5314 / ATCC MYA-2876)), …; purified Rtt109/Vps75, 4 h; inhibition, % at 34.9 µM; 330,000 compounds, 0.16% hits; AID 540336, 2011;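 active = inhibition of at least 50% in every replicate; inconclusive = best replicate reaches 50% inhibition but some replicates fall short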
INS-1E GSIS act – GLuc luminescence reporter in INS-1E cells, primary screen for activators of glucose-dependent secretion of insulin | 370,000 compounds, 0.61% hits | activation, % at 16.6 µM | INS-1E GLuc reporter insulin secretion, 2-3 h;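 active = lowest replicate activation of at least 40%, so every replicate reaches that level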;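 note: 0% = median of neutral control wells and 100% = median of IBMX positive control wells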
dFosB act – activators of delta FosB homodimer, primary screen, biochemical, fluorescence polarization, TAMRA-CDK5 oligo, single point. Protein FosB (Mus musculus), P13346. purified delta FosB; percent of positive-control signal above neutral wells. activation, % at 25 µM. 340,000 compounds, 0.99% hits;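 active = mean activation above about 17%, with every replicate also reaching it, limit read from the data, passing the limit was not always enough; inconclusive = only one of the two conditions met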
Target sequence (P13346 whole entry, looked up): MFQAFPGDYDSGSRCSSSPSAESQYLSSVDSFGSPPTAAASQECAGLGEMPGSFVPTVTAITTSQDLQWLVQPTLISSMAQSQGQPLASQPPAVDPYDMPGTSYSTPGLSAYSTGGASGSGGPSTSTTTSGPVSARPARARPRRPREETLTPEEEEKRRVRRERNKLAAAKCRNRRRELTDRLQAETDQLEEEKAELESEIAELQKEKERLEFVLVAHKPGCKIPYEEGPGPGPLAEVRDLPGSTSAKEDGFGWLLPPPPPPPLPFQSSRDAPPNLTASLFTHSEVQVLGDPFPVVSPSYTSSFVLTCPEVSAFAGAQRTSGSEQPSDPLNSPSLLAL
* hit, by the source's call; ? = inconclusive; / = no result given; [ ] = another dose, or the depositor's remark. Hits are enriched below; roughly 2.4% of the tested compounds scored in any of these assays.

SMILES	HIV Env fusion	miR122 inh	Cneo AK release	Rtt109 Vps75	INS-1E GSIS act	dFosB act
COc1ccc2c3c([nH]c2c1)[C@@H](CO)N(Cc1ccncc1)CC31CN(C(=O)Cc2ccncc2)C1	/	/	/	/	4	/
O=S(=O)(c1ccc(Cl)cc1)N1CCC(O)(CN2CCN(Cc3ccccc3)CC2)CC1	1	/	/	/	-23	-5
CC(C)NC(=O)C1(C)CCN1Cc1ccc(C(F)(F)F)cc1 (stereo not given)	-19	/	9	/	-1	/
O=C(CCCN1C(=O)/C(=C/c2cccc(Br)c2)SC1=S)Nc1cccnc1	-11	-3	-19	-6	-15	22*
C[C@@H]1CN([C@H](C)CO)C(=O)c2cccc(NC(=O)NC3CCCCC3)c2O[C@H]1CN(C)S(C)(=O)=O	/	2[16.7 µM]	-1	/	0	/
Cc1noc(C)c1S(=O)(=O)Nc1ccc2c(c1)C(=O)N([C@@H](C)CO)C[C@@H](C)[C@@H](CN(C)C)OCCCC[C@@H](C)O2	11[16.7 µM]	1[16.7 µM]	0	/	8	/
CO[C@@H]1CN(C)C(=O)c2ccc(NC(=O)CC(F)(F)F)cc2OC[C@@H](C)N(C(=O)C2CC2)C[C@@H]1C	/	/	/	/	-1	/
Cc1nnc2ccc(-c3cccc(NC(=O)Cc4cccs4)c3)nn12	18	1	2	-4	4	-32
CO[C@H]1CN(C)C(=O)c2ccc(NC(=O)C3CC3)cc2OC[C@@H](C)N(C(C)=O)C[C@@H]1C	62*[16.7 µM]	/	-6	/	11	/
Cc1ccc(S(=O)(=O)Nc2ccc(-n3cnnn3)cc2)c(C)c1	/	149*	0	3	11	-5
COc1ccc(NC(=O)N(C)C[C@H]2Oc3c(NC(=O)Nc4ccc(C(F)(F)F)cc4)cccc3C(=O)N([C@@H](C)CO)C[C@H]2C)cc1	4[16.7 µM]	-6[16.7 µM]	/	/	-26	/
CC1(Cc2ccc(Cl)c(Cl)c2)C(=O)Nc2ccc(S(=O)(=O)NC3CCCCC3)cc21 (stereo not given)	57*	68	0	/	-38	/
COc1cccc(-c2ccc([C@@H]3[C@H]4CN(C(=O)C5CCCCC5)CC(=O)N4[C@H]3CO)cc2)c1	/	/	/	/	-8	/
O=c1c2c(nc3nc(SCc4ccccc4)[nH]n13)CCC2	-19	112*	-1	-4	/	5
O=C(NCc1cccnc1)Nc1cccc(Cl)c1Cl	-10	/	-3	-9	-11	-3
COc1nc(-c2ccc(C)cc2)ccc1-c1noc(-c2cccnc2)n1	-116	0	0	-3	/	-3
COc1cc(C(=O)OCc2cc(=O)oc3c(C)c(C)ccc23)ccc1OC(F)F	20	-5	3	0	2	2
O=C(C[C@@H]1CC[C@H]2[C@@H](COC[C@@H](O)CN2S(=O)(=O)c2ccc(Cl)cc2)O1)NCCN1CCCC1	/	-3[16.7 µM]	-4	/	-6	/
O=C(CN1CCOCC1)N[C@H]1CC[C@@H](CCNC(=O)C2CCCC2)O[C@@H]1CO	-10[16.7 µM]	9[16.7 µM]	-5	/	12	/
Cc1ccc(C(=O)n2nc(-c3cccnc3)nc2N)cc1	9	-8	-6	6	72*	-8
COc1cccc(-c2ccc([C@@H]3[C@@H](CO)N(C(C)=O)C34CN(C(C)=O)C4)cc2)c1	/	/	/	/	23	/
CC(C)C[C@@]12C(=O)N(c3cccc(Cl)c3)C(=O)N1[C@H](c1ccc(F)cc1)[C@@H]1C(=O)N(C3CCCCC3)C(=O)[C@@H]12	15	/	-3	6	-1	-6
C=CC(=O)N1C/C(=C/c2ccccc2)C(=O)/C(=C\c2ccccc2)C1	79*	-20	/	-2	50*	-12
CC/C(O)=C1\C(=O)CC(c2ccccc2)CC1=NC(C)C (stereo not given)	-3	21	1	9	63*	-3
COc1ccc(Nc2c(CCc3ccccc3)nc3nc(C)cc(C)n23)cc1	85*	/	/	/	1	/
